ChEMBL document CHEMBL1806467 (Bioorg Med Chem Lett, 2011)
Converted amounts (≈) assume the structure as drawn. The source made the active and inactive calls. The calls are words filed in the database; no cut-off is given here.

Experiments:
[1] = Half life in rat liver microsomes after 30 mins; assay type: ADME, Microsome
In short: (§1)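 Drug incubated with liver microsomes of the stated species (rat, nude mouse, human) for 30 min; half-life of drug determined.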

[2] = Aqueous solubility of the compound at pH 7.4; assay type: physicochemical; conditions: buffer
[3] = Half life in nude mouse liver microsomes after 30 mins; assay type: ADME, Microsome; in short: as §1
MDA-MB-361 = assay: cells; conditions: Homo sapiens, MDA-MB-361, 72 h
[4] = biological target: Serine/threonine-protein kinase mTOR (Homo sapiens, UniProt P42345); assay: Inhibition of mTOR
PC-3 = assay: cells; conditions: Homo sapiens, PC-3, 72 h
[5] = Half life in human liver microsomes after 30 mins; assay type: ADME, Microsome; in short: as §1
Mus musculus [6] = species on record: Mus musculus; conditions: MDA-MB-361, 25 mg/kg
Mus musculus [7] = species on record: Mus musculus; conditions: MDA-MB-361, 25 mg/kg; remark: listed apart in the source
Mus musculus [8] = species on record: Mus musculus; conditions: MDA-MB-361, 10 mg/kg
Mus musculus [9] = species on record: Mus musculus; conditions: MDA-MB-361, 10 mg/kg; remark: listed apart in the source
Mus musculus [10] = species on record: Mus musculus; conditions: MDA-MB-361, 25 mg/kg; remark: listed apart in the source
Mus musculus [11] = species on record: Mus musculus; conditions: MDA-MB-361, 10 mg/kg; remark: listed apart in the source
Mus musculus [12] = species on record: Mus musculus; conditions: MDA-MB-361, 10 mg/kg; remark: listed apart in the source
Mus musculus [13] = species on record: Mus musculus; conditions: MDA-MB-361, 25 mg/kg; remark: listed apart in the source
Mus musculus [14] = species on record: Mus musculus; conditions: MDA-MB-361, 25 mg/kg; remark: listed apart in the source
Mus musculus [15] = species on record: Mus musculus; conditions: MDA-MB-361, 10 mg/kg; remark: listed apart in the source
[16] = biological target: Phosphatidylinositol 4,5-bisphosphate 3-kinase catalytic subunit alpha isoform (Homo sapiens, UniProt P42336); assay: Inhibition of human PI3Kalpha expressed in SF9 insect cells after 2 hrs by fluorescence polarization assay
Chain of Phosphatidylinositol 4,5-bisphosphate 3-kinase catalytic subunit alpha isoform (P42336 whole entry, canonical isoform): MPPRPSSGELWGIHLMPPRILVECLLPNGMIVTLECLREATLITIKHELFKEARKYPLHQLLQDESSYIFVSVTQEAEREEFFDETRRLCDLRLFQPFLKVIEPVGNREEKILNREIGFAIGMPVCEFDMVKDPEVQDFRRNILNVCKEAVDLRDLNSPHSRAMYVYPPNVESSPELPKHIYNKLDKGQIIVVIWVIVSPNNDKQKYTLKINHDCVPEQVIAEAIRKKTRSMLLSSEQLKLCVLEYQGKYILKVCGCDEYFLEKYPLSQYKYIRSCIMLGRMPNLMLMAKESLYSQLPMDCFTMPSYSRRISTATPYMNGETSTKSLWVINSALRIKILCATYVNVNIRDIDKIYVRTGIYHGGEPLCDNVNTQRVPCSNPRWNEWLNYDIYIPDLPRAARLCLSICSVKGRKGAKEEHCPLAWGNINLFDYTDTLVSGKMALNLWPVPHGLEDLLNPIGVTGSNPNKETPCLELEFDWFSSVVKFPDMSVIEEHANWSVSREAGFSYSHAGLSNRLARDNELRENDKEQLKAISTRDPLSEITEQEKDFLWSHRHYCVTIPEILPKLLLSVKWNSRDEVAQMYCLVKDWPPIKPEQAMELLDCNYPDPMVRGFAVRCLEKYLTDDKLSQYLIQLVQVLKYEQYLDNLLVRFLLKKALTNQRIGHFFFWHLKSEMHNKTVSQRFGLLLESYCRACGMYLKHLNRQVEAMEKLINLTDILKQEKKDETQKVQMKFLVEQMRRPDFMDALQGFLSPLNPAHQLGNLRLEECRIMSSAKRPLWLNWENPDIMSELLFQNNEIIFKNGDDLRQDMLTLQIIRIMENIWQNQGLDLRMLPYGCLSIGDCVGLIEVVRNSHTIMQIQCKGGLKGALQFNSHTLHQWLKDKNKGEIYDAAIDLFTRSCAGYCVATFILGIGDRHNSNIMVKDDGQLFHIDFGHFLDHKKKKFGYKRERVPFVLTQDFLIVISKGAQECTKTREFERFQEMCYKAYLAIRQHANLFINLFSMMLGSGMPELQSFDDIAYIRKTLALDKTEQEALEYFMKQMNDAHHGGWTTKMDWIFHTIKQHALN

Mus musculus [17] = assay: In vivo inhibition of PI3K/mTOR in human MDA-MB-361 cells xenografted nude mouse assessed as induction of cleaved poly-adenosine-diphosphate-ribose polymerase at 50 mg/kg, iv after 8 hrs by immunoblotting; assay type: functional, organism-based; design: dose 50 mg/kg

CN1C2CCC1CC(Oc1nc(-c3ccc(NC(=O)Nc4ccc(C(N)=O)cc4)cc3)nc(N3CCOCC3)n1)C2 (stereo not drawn) gave a half-life [1] of 4 min and a solubility [2] of 62 µg/mL (≈ 111 µM).
O=C(Nc1ccc(C(=O)NCCN2CCCCC2)cc1)Nc1ccc(-c2nc(O[C@H]3CCOC3)nc(N3CCOCC3)n2)cc1 gave a half-life [1] of 27 min, a half-life [3] of over 30 min and an IC50 (MDA-MB-361) of 5 nM. The solubility [2] was 1 µg/mL (≈ 1.62 µM), the IC50 [4] was 0.4 nM and the IC50 (PC-3) was 18 nM. The half-life [5] was over 30 min.
With CN(C)C1CCN(C(=O)c2ccc(NC(=O)Nc3ccc(-c4nc(N5CCOCC5)nc(N5CCOCC5)n4)cc3)cc2)CC1 [GEDATOLISIB] the half-life [1] was over 30 min, the inhibition (Mus musculus [6]) was “Active” and the half-life [3] was over 30 min. For the same compound, the inhibition (Mus musculus [7]) was “Active”, the inhibition (Mus musculus [8]) was “Active” and the inhibition (Mus musculus [9]) was “Active”. The solubility [2] was 15 µg/mL (≈ 24.4 µM), the inhibition (Mus musculus [10]) was “Active” and the inhibition (Mus musculus [11]) was “Active”. For the same compound, the inhibition (Mus musculus [12]) was “Active”, the inhibition (Mus musculus [13]) was “Active” and the inhibition (Mus musculus [14]) was “Active”. The inhibition (Mus musculus [15]) was “Active” and the half-life [5] was over 30 min.
COc1nc(-c2ccc(NC(=O)Nc3ccc(C(=O)NCCN4CCCCC4)cc3)cc2)nc(N2CCOCC2)n1 showed a half-life [1] of over 30 min, a half-life [3] of over 30 min and an IC50 (MDA-MB-361) of under 31 nM. It also gave a solubility [2] of over 100 µg/mL, an IC50 (PC-3) of 69 nM and a half-life [5] of over 30 min.
CC(C)Oc1nc(-c2ccc(NC(=O)Nc3ccc(C(=O)N4CCN(C)CC4)cc3)cc2)nc(N2CCOCC2)n1 gave a half-life [1] of 17 min, a half-life [3] of over 30 min and a half-life [5] of over 30 min.
For CN(C)C1CCN(C(=O)c2ccc(NC(=O)Nc3ccc(-c4nc(O[C@H]5CCOC5)nc(N5CCOCC5)n4)cc3)cc2)CC1, the half-life [3] was over 30 min and the half-life [5] was 18 min.
For CN1CCN(C(=O)c2ccc(NC(=O)Nc3ccc(-c4nc(OC5COC5)nc(N5CCOCC5)n4)cc3)cc2)CC1, the half-life [1] was over 30 min and the solubility [2] was 4 µg/mL (≈ 6.96 µM).
Compound O=C(Nc1ccc(C(=O)NCCN2CCCC2)cc1)Nc1ccc(-c2nc(O[C@H]3CCOC3)nc(N3CCOCC3)n2)cc1 has a half-life [1] of 28 min, a half-life [3] of over 30 min and an IC50 (MDA-MB-361) of 8 nM. The solubility [2] was 23 µg/mL (≈ 38.2 µM), the IC50 [4] was 0.3 nM and the IC50 (PC-3) was 27 nM. For the same compound, the half-life [5] was over 30 min.
Work on COc1nc(-c2ccc(NC(=O)Nc3ccc(C(=O)N4CCNC(C)(C)C4)cc3)cc2)nc(N2CCOCC2)n1 yielded a half-life [1] of 29 min, a half-life [3] of over 30 min and an IC50 (MDA-MB-361) of 30 nM. For the same compound, the solubility [2] was 61 µg/mL (≈ 112 µM), the IC50 [4] was 18.5 nM and the IC50 (PC-3) was 111 nM. For the same compound, the IC50 [16] was 1.4 nM and the half-life [5] was over 30 min.
In the case of CN1CCN(C(=O)c2ccc(NC(=O)Nc3ccc(-c4nc(N5CCOCC5)[nH]c(=O)n4)cc3)cc2)CC1, the half-life [1] is reported as over 30 min, the IC50 (MDA-MB-361) is reported as over 1000 nM and the IC50 (PC-3) is reported as over 1000 nM.
Work on COc1nc(-c2ccc(NC(=O)Nc3ccc(C(=O)NCCN(C)C)cc3)cc2)nc(N2CCOCC2)n1 yielded a half-life [1] of over 30 min, a half-life [3] of over 30 min and an IC50 (MDA-MB-361) of under 31 nM. For the same compound, the solubility [2] was over 100 µg/mL, the IC50 (PC-3) was 71 nM and the half-life [5] was over 30 min.
In the case of CN1CCN(C(=O)c2ccc(NC(=O)Nc3ccc(-c4nc(O[C@H]5CCOC5)nc(N5CCOCC5)n4)cc3)cc2)CC1, the half-life [1] is reported as 20 min, the half-life [3] is reported as over 30 min and the solubility [2] is reported as 1 µg/mL (≈ 1.7 µM). It also gave a half-life [5] of 15 min.
For COc1nc(-c2ccc(NC(=O)Nc3ccc(C(=O)N4CCN(C)CC4)cc3)cc2)nc(N2CCOCC2)n1, the half-life [1] was 16 min, the half-life [3] was over 30 min and the IC50 (MDA-MB-361) was 35 nM. The solubility [2] was 3 µg/mL (≈ 5.63 µM), the IC50 (PC-3) was 91 nM and the IC50 [16] was 1.2 nM. The half-life [5] was over 30 min.
With CC(C)Oc1nc(-c2ccc(NC(=O)Nc3ccc(C(=O)NCCN(C)C)cc3)cc2)nc(N2CCOCC2)n1 the half-life [1] was over 30 min, the half-life [3] was over 30 min and the IC50 (MDA-MB-361) was 11 nM. For the same compound, the solubility [2] was 3 µg/mL (≈ 5.47 µM), the IC50 [4] was 0.4 nM and the IC50 (PC-3) was 41 nM. For the same compound, the half-life [5] was over 30 min.
For CCn1nnc2c(N3CCOCC3)nc(-c3ccc(NC(=O)Nc4ccc(C(=O)N5CCN(C)CC5)cc4)cc3)nc21, the half-life [3] was over 30 min, the IC50 (MDA-MB-361) was 8 nM and the inhibition (Mus musculus [17]) was “Active”. It also gave an IC50 [4] of 2 nM and a half-life [5] of over 30 min.
In the case of CNCCN(C)C(=O)c1ccc(NC(=O)Nc2ccc(-c3nc(OC)nc(N4CCOCC4)n3)cc2)cc1, the half-life [1] is reported as over 30 min, the half-life [3] is reported as over 30 min and the IC50 (MDA-MB-361) is reported as 110 nM. For the same compound, the solubility [2] was over 100 µg/mL, the IC50 (PC-3) was 374 nM and the half-life [5] was over 30 min.
In the case of CN(C)CCN(C)C(=O)c1ccc(NC(=O)Nc2ccc(-c3nc(O[C@H]4CCOC4)nc(N4CCOCC4)n3)cc2)cc1, the half-life [1] is reported as 27 min, the inhibition (Mus musculus [6]) is reported as “Active” and the half-life [3] is reported as over 30 min. The inhibition (Mus musculus [7]) was “Active”, the solubility [2] was over 100 µg/mL and the inhibition (Mus musculus [10]) was “Active”. For the same compound, the inhibition (Mus musculus [13]) was “Active”, the inhibition (Mus musculus [14]) was “Active” and the half-life [5] was over 30 min.
Compound COc1nc(-c2ccc(NC(=O)Nc3ccc(C(=O)N(C)CCN(C)C)cc3)cc2)nc(N2CCOCC2)n1 has a half-life [1] of 15 min, a half-life [3] of over 30 min and an IC50 (MDA-MB-361) of 15 nM. The solubility [2] was over 100 µg/mL, the IC50 (PC-3) was 34 nM and the half-life [5] was over 30 min.
In the case of CC(C)Oc1nc(-c2ccc(NC(=O)Nc3ccc(C(=O)N(C)CCN(C)C)cc3)cc2)nc(N2CCOCC2)n1, the half-life [1] is reported as over 30 min, the half-life [3] is reported as 23 min and the solubility [2] is reported as 15 µg/mL (≈ 26.7 µM). It also gave a half-life [5] of over 30 min.
